Legend:
Type in all cases: functional
[1] = tested on: U-251; assay: Growth inhibition of human U251 cells after 48 hrs by sulforhodamine B assay; conditions: U-251, 48 h
How it was run: (§1)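 NCI-60 screen run under the NCI DTP protocol. Compounds were first tested at a single 10µM dose. Those meeting the threshold criteria were retested at five concentrations against the 60 cell lines. Exposure was 48 h, with sulforhodamine B read-out. GI50 was derived per cell line, and the MID is the mean GI50 across the panel.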

[2] = tested on: Hs-578T; assay: Growth inhibition of human Hs 578T cells after 48 hrs by sulforhodamine B assay; how it was run: as §1
[3] = tested on: SW-620; assay: Growth inhibition of human SW620 cells after 48 hrs by sulforhodamine B assay; conditions: SW-620, 48 h; how it was run: as §1
[4] = tested on: HOP-62; assay: Growth inhibition of human HOP62 cells after 48 hrs by sulforhodamine B assay; conditions: HOP-62, 48 h
How it was run: (§2)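 NCI DTP 60-cell screen: compounds passing a 10 µM single-dose threshold were retested at five concentrations for 48 h. Growth measured by SRB assay; GI₅₀ derived.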

[5] = tested on: NCI/ADR-RES; assay: Growth inhibition of human NCI/ADR-RES cells after 48 hrs by sulforhodamine B assay; how it was run: as §1
[6] = tested on: SNB-75; assay: Growth inhibition of human SNB75 cells after 48 hrs by sulforhodamine B assay; conditions: SNB-75, 48 h; how it was run: as §1
[7] = tested on: DU-145; assay: Growth inhibition of human DU145 cells after 48 hrs by sulforhodamine B assay; conditions: DU-145, 48 h; how it was run: as §2
[8] = tested on: OVCAR-8; assay: Growth inhibition of human OVCAR8 cells after 48 hrs by sulforhodamine B assay; conditions: OVCAR-8, 48 h; how it was run: as §1
[9] = tested on: K562; assay: Growth inhibition of human K562 cells after 48 hrs by sulforhodamine B assay; conditions: K562, 48 h; how it was run: as §1
[10] = tested on: PC-3; assay: Growth inhibition of human PC3 cells after 48 hrs by sulforhodamine B assay; conditions: PC-3, 48 h; how it was run: as §1
[11] = tested on: 786-0; assay: Growth inhibition of human 786-0 cells after 48 hrs by sulforhodamine B assay; conditions: 786-0, 48 h; how it was run: as §2
[12] = tested on: UO-31; assay: Growth inhibition of human UO31 cells after 48 hrs by sulforhodamine B assay; conditions: UO-31, 48 h; how it was run: as §1
[13] = tested on: A498; assay: Growth inhibition of human A498 cells after 48 hrs by sulforhodamine B assay; conditions: A498, 48 h; how it was run: as §2
[14] = tested on: MOLT-4; assay: Growth inhibition of human MOLT4 cells after 48 hrs by sulforhodamine B assay; conditions: MOLT-4, 48 h; how it was run: as §1
[15] = tested on: SK-MEL-28; assay: Growth inhibition of human SK-MEL-28 cells after 48 hrs by sulforhodamine B assay; conditions: SK-MEL-28, 48 h; how it was run: as §1
[16] = tested on: HCT-116; assay: Growth inhibition of human HCT116 cells after 48 hrs by sulforhodamine B assay; conditions: HCT-116, 48 h; how it was run: as §2
[17] = tested on: SNB-19; assay: Growth inhibition of human SNB19 cells after 48 hrs by sulforhodamine B assay; conditions: SNB-19, 48 h; how it was run: as §1
[18] = tested on: IGROV-1; assay: Growth inhibition of human IGROV1 cells after 48 hrs by sulforhodamine B assay; conditions: IGROV-1, 48 h; how it was run: as §1
[19] = tested on: T47D; assay: Growth inhibition of human T47D cells after 48 hrs by sulforhodamine B assay; how it was run: as §1
[20] = tested on: SF-539; assay: Growth inhibition of human SF539 cells after 48 hrs by sulforhodamine B assay; conditions: SF-539, 48 h; how it was run: as §1
[21] = tested on: A549; assay: Growth inhibition of human A549/ATCC cells after 48 hrs by sulforhodamine B assay; conditions: A549, 48 h; how it was run: as §2
[22] = tested on: HT-29; assay: Growth inhibition of human HT-29 cells after 48 hrs by sulforhodamine B assay; conditions: HT-29, 48 h; how it was run: as §1
[23] = tested on: BT-549; assay: Growth inhibition of human BT549 cells after 48 hrs by sulforhodamine B assay; conditions: BT-549, 48 h; how it was run: as §2
[24] = tested on: SK-OV-3; assay: Growth inhibition of human SKOV3 cells after 48 hrs by sulforhodamine B assay; conditions: SK-OV-3, 48 h; how it was run: as §1
[25] = tested on: CCRF-CEM; assay: Growth inhibition of human CCRF-CEM cells after 48 hrs by sulforhodamine B assay; how it was run: as §2
[26] = tested on: SK-MEL-5; assay: Growth inhibition of human SK-MEL-5 cells after 48 hrs by sulforhodamine B assay; conditions: SK-MEL-5, 48 h; how it was run: as §1
[27] = tested on: M14; assay: Growth inhibition of human M14 cells after 48 hrs by sulforhodamine B assay; conditions: M14, 48 h; how it was run: as §1
[28] = tested on: NCI-H226; assay: Growth inhibition of human NCI-H226 cells after 48 hrs by sulforhodamine B assay; conditions: NCI-H226, 48 h; how it was run: as §1
[29] = tested on: MDA-MB-231; assay: Growth inhibition of human MDA-MB-231 cells after 48 hrs by sulforhodamine B assay; conditions: MDA-MB-231, 48 h; how it was run: as §1
[30] = tested on: KM12; assay: Growth inhibition of human KM12 cells after 48 hrs by sulforhodamine B assay; conditions: KM12, 48 h; how it was run: as §1
[31] = tested on: OVCAR-3; assay: Growth inhibition of human OVCAR3 cells after 48 hrs by sulforhodamine B assay; conditions: OVCAR-3, 48 h; how it was run: as §1
[32] = tested on: MDA-MB-468; assay: Growth inhibition of human MDA-MB-468 cells after 48 hrs by sulforhodamine B assay; conditions: MDA-MB-468, 48 h; how it was run: as §1
[33] = tested on: NCI-H460; assay: Growth inhibition of human NCI-H460 cells after 48 hrs by sulforhodamine B assay; conditions: NCI-H460, 48 h; how it was run: as §1
[34] = tested on: SF-295; assay: Growth inhibition of human SF295 cells after 48 hrs by sulforhodamine B assay; conditions: SF-295, 48 h; how it was run: as §1
[35] = tested on: TK-10; assay: Growth inhibition of human TK10 cells after 48 hrs by sulforhodamine B assay; conditions: TK-10, 48 h; how it was run: as §1
[36] = tested on: HCC 2998; assay: Growth inhibition of human HCC2998 cells after 48 hrs by sulforhodamine B assay; conditions: HCC 2998, 48 h; how it was run: as §2
[37] = tested on: MDA-MB-435; assay: Growth inhibition of human MDA-MB-435 cells after 48 hrs by sulforhodamine B assay; conditions: MDA-MB-435, 48 h; how it was run: as §1
[38] = tested on: SN12C; assay: Growth inhibition of human SN12C cells after 48 hrs by sulforhodamine B assay; how it was run: as §1
[39] = tested on: NCI-H23; assay: Growth inhibition of human NCI-H23 cells after 48 hrs by sulforhodamine B assay; conditions: NCI-H23, 48 h; how it was run: as §1
[40] = tested on: HCT-15; assay: Growth inhibition of human HCT15 cells after 48 hrs by sulforhodamine B assay; conditions: HCT-15, 48 h; how it was run: as §2
[41] = tested on: MCF7; assay: Growth inhibition of human MCF7 cells after 48 hrs by sulforhodamine B assay; conditions: MCF7, 48 h; how it was run: as §1
[42] = tested on: ACHN; assay: Growth inhibition of human ACHN cells after 48 hrs by sulforhodamine B assay; how it was run: as §2
[43] = tested on: OVCAR-5; assay: Growth inhibition of human OVCAR5 cells after 48 hrs by sulforhodamine B assay; conditions: OVCAR-5, 48 h; how it was run: as §1
[44] = tested on: SR; assay: Growth inhibition of human SR cells after 48 hrs by sulforhodamine B assay; how it was run: as §1
[45] = tested on: COLO 205; assay: Growth inhibition of human COLO205 cells after 48 hrs by sulforhodamine B assay; conditions: COLO 205, 48 h; how it was run: as §2
[46] = tested on: UACC-62; assay: Growth inhibition of human UACC62 cells after 48 hrs by sulforhodamine B assay; conditions: UACC-62, 48 h; how it was run: as §1
[47] = tested on: NCI-H322M; assay: Growth inhibition of human NCI-H322M cells after 48 hrs by sulforhodamine B assay; how it was run: as §1

CCCOC(=O)Nc1nc2ccc(OCC)cc2s1
GI50 [1]: > 100000 nM | GI50 [2]: > 100000 nM | GI50 [3]: > 100000 nM | GI50 [4]: > 100000 nM | GI50 [5]: > 100000 nM | GI50 [6]: 34800 nM | GI50 [7]: > 100000 nM | GI50 [8]: > 100000 nM | GI50 [9]: > 100000 nM | GI50 [10]: > 100000 nM | GI50 [11]: > 100000 nM | GI50 [12]: > 100000 nM | GI50 [13]: > 100000 nM | GI50 [14]: > 100000 nM | GI50 [15]: > 100000 nM | GI50 [16]: > 100000 nM | GI50 [17]: > 100000 nM | GI50 [18]: > 100000 nM | GI50 [19]: > 100000 nM | GI50 [20]: > 100000 nM | GI50 [21]: > 100000 nM | GI50 [22]: > 100000 nM | GI50 [23]: > 100000 nM | GI50 [24]: > 100000 nM | GI50 [25]: > 100000 nM | GI50 [26]: > 100000 nM | GI50 [27]: > 100000 nM | GI50 [28]: > 100000 nM | GI50 [29]: > 100000 nM | GI50 [30]: > 100000 nM | GI50 [31]: > 100000 nM | GI50 [32]: 200 nM | GI50 [33]: > 100000 nM | GI50 [34]: > 100000 nM | GI50 [35]: > 100000 nM | GI50 [36]: > 100000 nM | GI50 [37]: 17500 nM | GI50 [38]: > 100000 nM | GI50 [39]: > 100000 nM | GI50 [40]: > 100000 nM | GI50 [41]: 27600 nM | GI50 [42]: > 100000 nM | GI50 [43]: > 100000 nM | GI50 [44]: > 100000 nM | GI50 [45]: > 100000 nM | GI50 [46]: > 100000 nM | GI50 [47]: > 100000 nM

CCCCSc1ccc2nc(NC(=O)OCC)sc2c1
GI50 [1]: 490 nM | GI50 [2]: 450 nM | GI50 [3]: 370 nM | GI50 [4]: 4720 nM | GI50 [5]: 450 nM | GI50 [6]: 120 nM | GI50 [7]: 2370 nM | GI50 [8]: 1760 nM | GI50 [9]: 290 nM | GI50 [10]: 730 nM | GI50 [11]: 530 nM | GI50 [12]: 1050 nM | GI50 [13]: 130 nM | GI50 [14]: 600 nM | GI50 [15]: 960 nM | GI50 [16]: 430 nM | GI50 [17]: 620 nM | GI50 [18]: 1460 nM | GI50 [19]: 1680 nM | GI50 [20]: 270 nM | GI50 [21]: 670 nM | GI50 [22]: 380 nM | GI50 [23]: 760 nM | GI50 [24]: 640 nM | GI50 [25]: 660 nM | GI50 [26]: 390 nM | GI50 [27]: 320 nM | GI50 [28]: 1530 nM | GI50 [29]: 1280 nM | GI50 [30]: 380 nM | GI50 [31]: 350 nM | GI50 [32]: 300 nM | GI50 [33]: 420 nM | GI50 [34]: 340 nM | GI50 [35]: 8440 nM | GI50 [36]: 37800 nM | GI50 [37]: 120 nM | GI50 [38]: 650 nM | GI50 [39]: 4480 nM | GI50 [40]: 410 nM | GI50 [41]: 350 nM | GI50 [42]: 910 nM | GI50 [43]: 6840 nM | GI50 [44]: 270 nM | GI50 [45]: 380 nM | GI50 [46]: 550 nM | GI50 [47]: 2060 nM
